Results as given in paper PMC5912169 (Bioorganic & medicinal chemistry letters, 2018).

How the values were obtained:
human cathepsin L = human cathepsin L (Homo sapiens, UniProt P07711); assay: Human cathepsin L inhibition; format: biochemical; details: from 0.1 μM to 125 μM; 1 hour pre-incubation
Outline: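 Human liver-derived cathepsin L (0.58 nM) in 400 mM sodium acetate pH 5.5 with 8 mM DTT, 4 mM EDTA and 0.01% Triton X-100. Pre-incubated 1 h with test compound, then Z-Phe-Arg-AMC (20 μM, concentration as added) in sodium acetate buffer. Substrate cleavage was followed as fluorescence rate (RFU/sec) at 25 °C, λex 355/λem 460 nm.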

[1] = molecular target: T. brucei cathepsin L (rhodesain) (Trypanosoma brucei rhodesiense, UniProt Q95PM0); assay: Rhodesain inhibition assay; format: biochemical; details: 1 hour pre-incubation
Outline: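 Rhodesain was expressed in Pichia pastoris and used at 0.8 nM final in 50 mM sodium acetate pH 5.5 with 2 mM DTT and 0.01% Triton X-100. It was pre-incubated 1 h with test compound (20 μM final), then Z-Phe-Arg-AMC (10 μM) was added. Cleavage rate (RFU/sec) was read at 25 °C, λex 355/λem 460 nm. E-64 (10 μM) served as positive control.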

T. brucei (STIB795) = assay: In vivo antitrypanosomal activity, T. b. brucei STIB795-Luc mouse model; design: species or system mice; details: 4 consecutive days
Outline: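 Groups of four female NMRI mice were infected ip with 1 × 10⁴ bloodstream-form T. b. brucei STIB795-Luc. Test compound was given ip in water plus 10% DMSO from 3 days post-infection, with an untreated control group. Parasitemia was tracked by live imaging, and moribund mice were euthanized.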

human cathepsin L, sequence (P07711 114-333): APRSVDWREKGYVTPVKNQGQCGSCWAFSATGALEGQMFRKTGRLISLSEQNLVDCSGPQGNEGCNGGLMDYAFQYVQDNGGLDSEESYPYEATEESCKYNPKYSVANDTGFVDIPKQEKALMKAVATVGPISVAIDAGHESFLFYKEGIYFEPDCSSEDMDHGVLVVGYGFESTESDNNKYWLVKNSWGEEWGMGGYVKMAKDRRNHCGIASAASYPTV

SMILES	inhibitory activity against human cathepsin L (human cathepsin L)	inhibition of rhodesain at 20 μM [1]	parasites in infected mice 24 hours posttreatment (T. brucei (STIB795); 50 mg/kg/day intraperitoneally)	parasites in infected mice 24 hours posttreatment (T. brucei (STIB795); 100 mg/kg/day intraperitoneally)
O=C(N[C@H](/C=C/S(=O)(=O)c1ccccc1)CCc1ccccc1)c1cccc2cccnc12 [Compound 27]	inactive	completely inactivate	–	–
O=C(Cc1ccc(OC/C=C/S(=O)(=O)c2ccccc2)cc1)Nc1cccc2cccnc12 [Compound 9]	–	–	positive for parasites	positive for parasites
